This note sets out measurements from ChEMBL document CHEMBL4732170, “Discovery of Small-Molecule Antagonists of the PWWP Domain of NSD2” (J Med Chem, 2021).

The structures appear in SMILES notation. Calls of active or inactive are those of the source. No cut-off for these calls is given here.

The target of test [1] is T1, Histone-lysine N-methyltransferase NSD2 (Homo sapiens) (UniProt O96028).
T1 sequence (whole entry): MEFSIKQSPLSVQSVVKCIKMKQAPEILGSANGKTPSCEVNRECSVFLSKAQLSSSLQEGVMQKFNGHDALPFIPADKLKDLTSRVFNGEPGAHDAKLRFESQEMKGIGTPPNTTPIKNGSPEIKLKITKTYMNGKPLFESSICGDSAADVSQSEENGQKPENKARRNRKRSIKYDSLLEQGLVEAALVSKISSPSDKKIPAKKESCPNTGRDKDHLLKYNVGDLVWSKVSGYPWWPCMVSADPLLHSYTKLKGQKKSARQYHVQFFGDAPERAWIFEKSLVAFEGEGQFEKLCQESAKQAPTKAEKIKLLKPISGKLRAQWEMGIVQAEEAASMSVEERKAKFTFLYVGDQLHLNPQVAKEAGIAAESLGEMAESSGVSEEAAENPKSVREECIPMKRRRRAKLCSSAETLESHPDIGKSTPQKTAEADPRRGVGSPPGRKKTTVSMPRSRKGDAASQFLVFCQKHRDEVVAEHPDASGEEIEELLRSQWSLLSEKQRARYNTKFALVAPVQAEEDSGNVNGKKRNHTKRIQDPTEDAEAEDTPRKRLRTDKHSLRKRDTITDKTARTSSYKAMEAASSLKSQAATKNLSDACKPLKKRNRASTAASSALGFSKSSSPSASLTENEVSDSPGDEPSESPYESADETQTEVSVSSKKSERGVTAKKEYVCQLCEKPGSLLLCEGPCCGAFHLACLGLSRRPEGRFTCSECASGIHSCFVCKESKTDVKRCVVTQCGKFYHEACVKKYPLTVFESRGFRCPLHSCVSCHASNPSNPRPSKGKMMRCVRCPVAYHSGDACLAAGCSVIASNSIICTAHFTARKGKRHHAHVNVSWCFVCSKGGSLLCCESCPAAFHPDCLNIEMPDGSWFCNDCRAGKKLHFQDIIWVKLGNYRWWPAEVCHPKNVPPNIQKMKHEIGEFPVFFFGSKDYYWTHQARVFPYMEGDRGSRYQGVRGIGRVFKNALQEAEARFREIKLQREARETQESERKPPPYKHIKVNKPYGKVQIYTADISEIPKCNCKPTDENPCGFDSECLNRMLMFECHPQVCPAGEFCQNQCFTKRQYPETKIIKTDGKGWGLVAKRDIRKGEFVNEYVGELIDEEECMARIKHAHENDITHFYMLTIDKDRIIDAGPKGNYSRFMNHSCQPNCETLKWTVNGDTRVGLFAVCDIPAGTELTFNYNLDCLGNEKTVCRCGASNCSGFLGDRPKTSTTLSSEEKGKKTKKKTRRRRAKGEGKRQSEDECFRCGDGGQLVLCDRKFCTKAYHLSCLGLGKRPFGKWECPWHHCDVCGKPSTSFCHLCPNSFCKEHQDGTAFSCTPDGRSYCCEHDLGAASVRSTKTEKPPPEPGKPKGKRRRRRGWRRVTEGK
The test is described as follows: (§1) Binding affinity to NSD2 PWWP1 domain (unknown origin) assessed as dissociation constant by surface plasmon resonance analysis. In a few lines: (§2)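 SPR in single-cycle kinetics, HBS-EP buffer (20 mM HEPES pH 7.4, 150 mM NaCl, 3 mM EDTA, 0.05% Tween-20) with 5% DMSO. Ten concentrations from 200 μM top, twofold dilutions. Contact time 60 s, dissociation 120 s, flow 75 μL/min; Kd derived.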
For orientation: SPR reads the build-up and loss of mass on a sensor chip optically.

Test [2] deals with T1, Histone-lysine N-methyltransferase NSD2 (Homo sapiens). The test is described as follows: Binding affinity to NSD2 PWWP1 domain (unknown origin) assessed as change in aggregation temperature at 500 uM by heating at 25 to 85 degC by differential static light scattering method. The conditions noted are these: for deltaT: filed as antagonist.
In test [3] the target is T2, Histone-lysine N-methyltransferase NSD2 (Homo sapiens, UniProt O96028).
T2 sequence (O96028 whole entry): T1 sequence (whole entry)
The description is as §1. Put shortly: as §2

With `CC(C)N(Cc1ccc(F)cc1)C(=O)c1ccc(C#N)cc1`, the outcome in test [1] and in test [2] was inactive.

In the case of `CN(Cc1ccc(F)cc1)C(=O)c1ccc(C#N)cc1`, the equilibrium dissociation constant (Kd) in test [3] turned out to be 74 µM. In addition, the deltaT in test [2] turned out to be 2 °C.

With `N#Cc1ccc(C(=O)N(Cc2ccc(F)cc2)C2CC2)cc1`, the dissociation constant (Kd) in test [3] came out at 7 µM.

On to `N#Cc1ccc(C(=O)N(CC2CCOC2)C2CC2)cc1` (configuration not stated), for which the dissociation constant Kd in test [3] was found to be 5.7 µM. Also, the deltaT in test [2] was 5.4 °C.

With `N#Cc1ccc(C(=O)NCc2ccc(F)cc2)cc1`, the result in test [1] and in test [2] was inactive.

`N#Cc1ccc(C(=O)N2CCCC2c2ccncc2)cc1` (configuration not stated): in test [3], the dissociation constant Kd came out at 160 µM. For the same molecule, the deltaT in test [2] came out at 2.8 °C.

Consider `N#Cc1ccc(C(=O)N2CCCC2c2ccccc2)cc1` (configuration not stated), for which the Kd in test [3] is 110 µM. In addition, the deltaT in test [2] worked out at 2.4 °C.

Turning to `N#Cc1ccc(C(=O)N2CCCC2c2ccc(Cl)cc2)cc1` (configuration not stated), the Kd in test [3] is 175 µM.

As to `N#Cc1ccc(C(=O)N2CCCC2c2ccc3c(c2)OCCO3)cc1` (configuration not stated), the Kd in test [3] stood at 138 µM. In addition, in test [2], the deltaT was found to be 2.7 °C.

In the case of `O=C(c1ccc(N2CNC=N2)cc1)N1CCCC1c1ccc(F)cc1` (configuration not stated), the Kd in test [3] came to 297 µM. In addition, in test [2], the deltaT was 1.2 °C.

On to `O=C(c1ccccc1)N1CCCC1c1ccccc1` (configuration not stated), for which the result in test [1] and in test [2] was inactive.

`N#Cc1ccc(C(=O)N(Cc2ccc(F)cc2)C2CCCCC2)cc1`: the outcome in test [1] and in test [2] was inactive.

In the case of `Cc1ccc(C(=O)N2CCCC2c2ccc(Cl)cc2)cc1` (configuration not stated), the outcome in test [1] and in test [2] was inactive.

For `COc1ccc(C2CCCN2C(=O)c2ccc(C#N)cc2)cc1` (configuration not stated), the Kd in test [3] turned out to be 208 µM. The deltaT in test [2] was found to be 2.4 °C.

As to `COC(=O)c1ccc(C(=O)N2CCCC2c2ccc(F)cc2)cc1` (configuration not stated), the Kd in test [3] stood at 173 µM. Besides, in test [2], the deltaT came to 1.4 °C.

As to `N#Cc1ccc(C(=O)N2CCCC2c2ccsc2)cc1` (configuration not stated), the Kd in test [3] is 178 µM. The deltaT in test [2] worked out at 2.2 °C.

Take `N#Cc1ccc(C(=O)N(Cc2ccc(F)cc2)C2CCC2)cc1`: the Kd in test [3] came out at 114 µM. The deltaT in test [2] was 1.1 °C.

A word on the Kd: it is the concentration at which binding is half-saturated.
